# Source: PubChem
# CHO-K1 Ca PAM: M1 PAM counterscreen hit in parental CHO-K1 cells | 360,000 compounds, 0.02% hits | activation, % at 3 µM | ATP EC20, Fluo-8 calcium fluorescence; 0% at ATP EC20, 100% at ATP max;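 active means activation above the run cutoff, the mean activation of all test compounds plus 3 SD, cut at about 40% in these data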;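 further: peak over basal fluorescence ratio in a 140 s read after ATP addition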
# M5 PAM: CHRM5 positive allosteric modulation. CHO-K1 hM5, Fluo-8 calcium, ACh EC20 PAM; 0% = ACh EC20, 100% = ACh EC100. activation, % at 3 µM. 360,000 compounds, 0.3% hits. AID 624038;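 active means activation above the run cutoff, the mean activation of all test compounds plus 3 SD, cut at about 18% in these data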
# Target sequence (P08912 whole entry, looked up): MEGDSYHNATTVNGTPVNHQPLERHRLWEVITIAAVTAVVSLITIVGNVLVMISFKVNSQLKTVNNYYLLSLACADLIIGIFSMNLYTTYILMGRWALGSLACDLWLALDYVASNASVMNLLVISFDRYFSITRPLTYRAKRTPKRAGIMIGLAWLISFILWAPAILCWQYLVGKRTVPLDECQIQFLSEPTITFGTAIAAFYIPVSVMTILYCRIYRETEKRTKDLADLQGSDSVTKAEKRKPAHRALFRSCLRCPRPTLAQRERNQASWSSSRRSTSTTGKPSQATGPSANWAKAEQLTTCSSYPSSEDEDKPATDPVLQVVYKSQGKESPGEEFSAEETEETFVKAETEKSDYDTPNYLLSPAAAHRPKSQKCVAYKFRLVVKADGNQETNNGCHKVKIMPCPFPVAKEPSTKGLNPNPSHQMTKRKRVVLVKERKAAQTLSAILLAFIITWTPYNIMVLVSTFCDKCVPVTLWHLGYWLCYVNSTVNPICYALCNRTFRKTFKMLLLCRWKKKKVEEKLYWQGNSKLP
#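 Measured by: Fluo-8 calcium fluorescence; material: human M5 receptor in CHO-K1 cells; schedule: Post-acetylcholine fluorescence recording 140 s; benchmarks: low control EC20 acetylcholine (0%), high control EC100 acetylcholine (100%); read-out: Max/basal fluorescence ratio as % of EC20–EC100 ACh window; compound: single dose, 3 µM nominal final test concentration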
# CHO-K1 Ca antag: nonselective inhibitor or artifact in parental CHO-K1 cells; 360,000 compounds, 0.6% hits; inhibition, % at 3 µM; ATP-induced calcium, Fluo-8 fluorescence;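 active means inhibition above a per-plate cutoff, the plate's mean sample inhibition plus 3 SD, cut at about 24% in these data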;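 further: 0% = DMSO plus EC80 ATP and 100% = DMSO alone without ATP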
# M5 ag: CHRM5 agonism in calcium assay | CHO-K1 hM5 cells, Fluo-8 calcium fluorescence; 0% DMSO wells, 100% maximal acetylcholine response | activation, % at 3 µM | P08912 | 360,000 compounds, 0.19% hits | AID 624037;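 active means activation above the run's mean over test compounds plus 3 SD, cut at about 23% in these data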;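 further: signal is peak over basal fluorescence ratio across the kinetic read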
# M5 antag: CHRM5 antagonism in calcium assay. P08912. CHO-hM5 cells, Fluo-8 calcium fluorescence, ACh EC80. inhibition, % at 3 µM. 360,000 compounds, 0.59% hits. AID 624040;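 active means inhibition above a per-plate cutoff, the mean of that plate's test compounds plus 3 SD, cut at about 27% in these data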;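 further: 0% = acetylcholine EC80 with DMSO and 100% = DMSO without agonist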
# CHO-K1 Ca ag: nonselective activator or artifact in parental CHO-K1 cells. Fluo-8 calcium fluorescence; scaled to maximal ATP response, vehicle zero. activation, % at 3 µM. 360,000 compounds, 0.48% hits. AID 602248; in the data active means activation above about 15%;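 further: untransfected CHO-K1 host cells lacking M1 receptor as counterscreen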
# * = called active by the depositor. Rows were chosen to be rich in hits. Some 1.7% of all compounds tested hit in one or more screens of this group.
SMILES,CHO-K1 Ca PAM,M5 PAM,CHO-K1 Ca antag,M5 ag,M5 antag,CHO-K1 Ca ag
Cc1cccc(NS(=O)(=O)c2cc(OCC(N)=O)c(C)cc2Cl)c1,6,-9,4,28*,5,2
COC(=O)c1cc2c(ccn2-c2ccc(F)cc2)n1CC(C)C,6,19*,-20,11,-6,0
COc1ccccc1N1CCN(C(=O)c2ccc(CS(=O)(=O)c3ccccc3OC)o2)CC1,5,-16,12,34*,7,4
O=C(NNC(=O)c1cnccc1C(F)(F)F)c1ccccc1,7,-2,16,2,3,16*
COc1ccc(S(N)(=O)=O)cc1C(=O)OCCCOC(=O)c1cc(S(N)(=O)=O)ccc1OC,15,-1,-7,0,-2,0
Cc1cccc(C)c1NC(=O)c1cc(S(=O)(=O)N2CCc3ccccc32)cn1C,0,-4,2,-3,3,1
CCOC(=O)C(=O)/C(C#N)=C/Nc1ccc(F)cc1,16,-3,-5,-2,-12,0
CCCN1C(=O)/C(=c2\sc3nc(=O)c(Cc4ccc(C)cc4)nn3c2=O)c2ccccc21,15,4,-1,0,-9,0
CCN(CC)CC(=O)N1c2ccccc2Sc2ccc(Cl)cc21,-8,-49,-8,-17,97*,0
c1ccc(CCn2cnc3ccccc32)cc1,-1,3,-10,-5,-4,-1
COc1ccc(C2CC(=O)Nc3n[nH]c(-c4ccccc4)c32)cc1OC (stereo unspecified),-9,13,-16,7,-9,0
C#CC[N+](C)(C)CCCCCCCCCC,20,-12,0,-9,-4,0
O=[N+]([O-])c1c(Nc2ccc(O)cc2)cc(Cl)c2nonc12,-3,-10,45*,-8,43*,-1
COc1ccccc1CCNCc1ccc(OC)c(OCc2ccccc2)c1,-6,-24,-17,10,17,20*
C=CCN1C=CC(=CC=C(C#N)C#N)C=C1,-30,-23,27*,28*,20,12
Cc1ccc(NC(=O)CCC(=O)OCC(=O)c2ccc(Oc3ccc([N+](=O)[O-])cc3)cc2)c(C)c1,-1,-7,30*,2,4,1
COc1ccccc1-c1ccc(/C=C2\C=CC(=O)O2)o1,-4,-24,17,70*,27*,28*
Cc1ccc(F)cc1CNC(=O)c1cc(COc2ccc3ncccc3c2)on1,-1,-16,17,6,56*,14
CCOc1ccc(NC(=O)CSc2ncn[nH]2)cc1,19,-2,-6,-4,6,1
CN(C)C=Nc1nonc1-c1ccccc1,2,2,-10,0,1,1
COC(=O)[C@]1(C)N[C@H](CN(C)C(=O)Nc2ccc(OC)cc2)[C@@H]2C(=O)N(C)C(=O)[C@@H]21,16,5,-19,-2,-6,1
O=C(Nc1ccc(S(=O)(=O)Nc2ncccn2)cc1)c1ccc(Br)o1,13,0,1,1,6,18*
CC(=O)Nc1ccc(NC(=O)C(C)OC(=O)/C(C#N)=C/c2ccc(N(C)C)cc2)cc1 (stereo unspecified),22,-17,1,16,61*,3
O=C(Nc1ccc(F)cc1)N(Cc1nnc2n1CCCCC2)c1ccccc1,7,-3,-3,-3,1,0
Cc1[nH][nH]c(=O)c1C=Nc1ccc(C(F)(F)F)cc1,4,-1,5,-1,1,0
SMILES,CHO-K1 Ca PAM,M5 PAM,CHO-K1 Ca antag,M5 ag,M5 antag,CHO-K1 Ca ag
Cc1cc(C)nc(SCc2nnc(SCc3ccccc3Cl)o2)n1,3,-12,-4,-13,-1,0
COc1ccc(-n2nc(C(=O)NCC(=O)N3CCN(Cc4ccccc4)CC3)c3ccccc3c2=O)cc1OC,0,-12,3,-1,29*,6
CCOC(=O)C1CCCN(S(=O)(=O)CCNC(=O)c2ccc3c(c2)OCO3)C1 (stereo unspecified),-19,1,14,3,8,0
COc1ccc(-c2noc(CSc3nc4sc(C)c(C)c4c(=O)n3-c3ccccc3)n2)cc1OC,-9,1,-3,2,-7,0
CCOC(=O)c1ccc(N2CCN(c3ccccc3F)CC2)c(NC(=O)Nc2ccccc2)c1,-1,-18,16,0,40*,4
CCOc1cc2c3c(c1)C(C)CC(C)(C)N3C(=O)C2=O (stereo unspecified),-7,4,4,15,-7,-1
CN(C)CC/C=C1/c2ccccc2CS(=O)(=O)c2ccccc21,17,-30,-9,-21,15,1
CN(CC(=O)Nc1cccc(F)c1)C(=O)C1CC(=O)N(Cc2ccco2)C1 (stereo unspecified),-8,-1,1,2,7,1
CCCc1cc(=O)[nH]c(SCC(=O)N(C)CC(=O)Nc2ccc(C)cc2)n1,20,23*,-15,-3,-4,0
COc1ccc(OC)c(NC(=O)C(=O)NNC(=O)C23CC4CC(CC(C4)C2)C3)c1,15,1,-9,8,12,25*
CC(C)Cn1c(N)c(C(=O)COC(=O)Cc2cccs2)c(=O)n(C)c1=O,-11,-10,12,6,32*,13
COC(=O)c1ccc(NC(=O)CSc2nc3cccnc3n2C)cc1,-8,-12,21,-1,2,3
CCOc1ccc(N2C(=O)/C(=C/c3ccco3)N(C)C2=S)cc1,-17,-1,27*,2,4,-1
COc1ccccc1N1CCN(S(=O)(=O)c2ccc(Br)s2)CC1,15,-8,-2,-4,-2,1
CCOC(=O)C1=C[C@@H](C(C)(C)C)N(S(=O)(=O)c2ccc(C)cc2)[C@H]1c1ccc(F)cc1,15,-7,8,-2,4,0
Cc1csc(NC(=O)c2cc(-c3ccccc3)nc3ccccc23)n1,9,-18,8,-1,28*,5
CC1(C)Cc2c(sc3nc[nH]c(=O)c23)CO1,-19,0,26*,0,-13,0
CCOC(=O)C(=CNc1ccc(Oc2cccnc2)nc1)C(=O)OCC,-15,6,9,2,2,0
